In ChEMBL document CHEMBL1770060, “Diaryl urea analogues of SB-334867 as orexin-1 receptor antagonists” (Bioorg Med Chem Lett, 2011):
Activity calls are given as the source filed them. The rule behind the calls is not given here.

Assays:
[1] = biological target: T1, Orexin/Hypocretin receptor type 1 (Homo sapiens) (UniProt O43613); assay: Antagonist activity at OX1 receptor expressed in CHO cells assessed as inhibition of orexin-A-induced calcium mobilization by FlexStation assay; assay type: functional, cell-based
T1 sequence (whole entry): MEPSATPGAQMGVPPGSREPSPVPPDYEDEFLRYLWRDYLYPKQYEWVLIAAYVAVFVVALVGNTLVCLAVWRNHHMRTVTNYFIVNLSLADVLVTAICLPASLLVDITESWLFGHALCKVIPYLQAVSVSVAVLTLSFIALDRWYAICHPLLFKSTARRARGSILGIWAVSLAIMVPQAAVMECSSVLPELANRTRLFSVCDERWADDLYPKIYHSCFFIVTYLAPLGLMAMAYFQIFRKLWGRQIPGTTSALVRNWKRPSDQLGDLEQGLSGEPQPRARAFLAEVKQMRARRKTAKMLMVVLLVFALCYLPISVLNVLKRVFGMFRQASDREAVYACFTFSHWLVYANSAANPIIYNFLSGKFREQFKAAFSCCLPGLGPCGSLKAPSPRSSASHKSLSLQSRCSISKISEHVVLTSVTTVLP
In short: (§1)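 Cells stably expressing OX1 or OX2 receptor, dye-loaded 1 h. EC50s came from a three-parameter logistic fit. Ke = [L]/(DR−1), DR = A'/A. Duplicates; ≥3 (OX1) or ≥2 (OX2) independent experiments.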

[2] = biological target: T2, Orexin receptor type 2 (Homo sapiens) (UniProt O43614); assay: Antagonist activity at OX2 receptor expressed in CHO cells assessed as inhibition of orexin-A-induced calcium mobilization by FlexStation assay; assay type: functional, cell-based; in short: as §1
T2 sequence (whole entry): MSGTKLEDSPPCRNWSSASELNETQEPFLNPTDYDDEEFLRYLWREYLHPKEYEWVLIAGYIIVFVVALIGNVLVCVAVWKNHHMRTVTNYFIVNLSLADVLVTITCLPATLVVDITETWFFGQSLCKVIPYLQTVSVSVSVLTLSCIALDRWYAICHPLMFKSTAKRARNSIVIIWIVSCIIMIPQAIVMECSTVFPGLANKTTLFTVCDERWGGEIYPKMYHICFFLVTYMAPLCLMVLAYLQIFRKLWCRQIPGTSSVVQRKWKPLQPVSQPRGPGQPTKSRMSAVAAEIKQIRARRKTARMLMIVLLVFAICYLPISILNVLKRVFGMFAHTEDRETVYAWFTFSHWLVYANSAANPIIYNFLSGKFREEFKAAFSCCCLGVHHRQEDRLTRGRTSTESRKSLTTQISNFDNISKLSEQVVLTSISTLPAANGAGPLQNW

[3] = biological target: T2, Orexin receptor type 2 (Homo sapiens); assay: Agonist activity at OX2 receptor expressed in CHO cells at 10 uM by FlexStation assay; assay type: functional, cell-based
In short: (§2)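 Separate cell lines stably expressing OX1 or OX2 receptor were loaded with calcium-sensitive dye for 1 h. Compounds were tested alone at 10 µM for intrinsic agonist activity, read as a rise in fluorescence (intracellular calcium) on the FlexStation.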

[4] = Selectivity ratio of Ke for OX2 receptor to Ke for OX1 receptor
[5] = biological target: T1, Orexin/Hypocretin receptor type 1 (Homo sapiens); assay: Agonist activity at OX1 receptor expressed in CHO cells at 10 uM by FlexStation assay; assay type: functional, cell-based; in short: as §2

Row | Ke [1] | Ke [2] | Activity [3] | Ratio Ke [4] | Activity [5] | SMILES
1 | 965 nM | > 10000 nM | inactive | > 10 | inactive | COc1ccc(NC(=O)Nc2ccnc3c(F)cccc23)cc1OC
2 | 13.4 nM | 1620 nM | inactive |  | inactive | O=C(Nc1ccc2c(c1)OCO2)Nc1ccnc2c(F)cccc12
3 | > 10000 nM | > 10000 nM | inactive |  | inactive | CN(C)c1ccc(CC(=O)Nc2ccnc3c(F)cccc23)cc1
4 | 45 nM | 1190 nM | inactive | 50 | inactive | Cc1nc2ccc(NC(=O)Nc3ccnc4cccnc34)cc2o1
